In ChEMBL document CHEMBL3774324, “iPSC Neuronal Assay Identifies Amaryllidaceae Pharmacophore with Multiple Effects against Herpesvirus Infections” (ACS Med Chem Lett, 2016):
Activity calls are given as the source filed them. The rule behind the calls is not given here.

Legend:
Human alphaherpesvirus 1 [1] = assay: Antiviral activity against HSV1 KOS ATCC VR1493 infected in African green monkey Vero cells assessed as reduction in EGFP-positive cells at 10 uM treated at 2 hrs post infection measured 24 hrs post infection by flow cytometric analysis relative to control; type: functional
In short: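 Vero cells infected with EGFP-expressing HSV-1 at MOI 1, then given medium with 10 μM test agent (DMSO vehicle) at 2 hpi. Percentage of EGFP+ cells read by flow cytometry at 24 hpi against untreated infected cultures. Mean of three independent experiments, SD.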

Human alphaherpesvirus 1 [2] = assay: Antiviral activity against HSV1 KOS ATCC VR1493 infected in human iPSC cells assessed as reduction in virus yield at 10 uM treated at 2 hrs post infection measured 48 hrs post infection by flow cytometric analysis relative to control; type: functional, organism-based
Human alphaherpesvirus 1 [3] = assay: Antiviral activity against HSV1 KOS ATCC VR1493 infected in African green monkey Vero cells assessed as reduction in virus yield at 10 uM treated at 2 hrs post infection measured 48 hrs post infection by flow cytometric analysis relative to control; type: functional, organism-based
Human alphaherpesvirus 1 [4] = assay: Antiviral activity against HSV1 KOS ATCC VR1493 infected in human iPSC cells assessed as reduction in EGFP-positive cells at 10 uM treated at 2 hrs post infection measured 24 hrs post infection by flow cytometric analysis relative to control; type: functional
In short: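 Human iPSC-derived neurons infected with engineered EGFP HSV-1 at MOI 0.3 and treated with 10 μM at 2 hpi (DMSO vehicle). Percentage of EGFP+ cells measured by flow cytometry at 24 hpi relative to untreated infected cultures. Average of three independent experiments, SD.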

Human alphaherpesvirus 1 [5] = assay: Antiviral activity against HSV1 KOS ATCC VR1493 infected in human iPSC cells assessed as viral DNA replication at 10 uM measured 24 hrs post infection by FISH analysis; type: functional, organism-based
In short: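 HSV-1-infected iPSC-neurons (MOI 0.3), treated with 10 μM at 2 hpi. Fluorescent in situ hybridisation with HSV-1 DNA probe to detect viral DNA replication at 24 hpi.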

Human alphaherpesvirus 1 [6] = assay: Antiviral activity against HSV1 KOS ATCC VR1493 infected in human iPSC cells assessed as reduction in expression of ICP4 at 50 uM measured 24 hrs post infection by western blot analysis; type: functional, organism-based
Human alphaherpesvirus 1 [7] = assay: Antiviral activity against HSV1 KOS ATCC VR1493 infected in human iPSC cells assessed as reduction in expression of DNA polymerase gene at 50 uM measured 24 hrs post infection by RT-qPCR analysis; type: functional, organism-based
In short: (§1)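 Human iPSC-derived neurons were infected with engineered HSV-1 at MOI 0.3 and treated 2 hpi (DMSO vehicle). RNA was taken 24 hpi, and viral ICP4 and viral DNA polymerase transcripts were quantified by RT-qPCR relative to infected untreated cells.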

Human alphaherpesvirus 1 [8] = assay: Antiviral activity against HSV1 KOS ATCC VR1493 infected in African green monkey Vero cells assessed as viral titre at 50 uM treated at 2 hrs post infection measured 48 hrs post infection by […] relative to control; type: functional
[9] = Cytotoxicity against human ARPE19 cells assessed as cell viability at 0.1 to 50 uM after 24 to 48 hrs by live/dead fixable viability dye-based flow cytometric analysis; conditions: arpe-19, 50 µM
Human alphaherpesvirus 1 [10] = assay: Antiviral activity against HSV1 KOS ATCC VR1493 infected in human iPSC cells assessed as reduction in expression of ICP4 gene at 50 uM measured 24 hrs post infection by RT-qPCR analysis; type: functional, organism-based; in short: as §1
Human alphaherpesvirus 1 [11] = assay: Antiviral activity against HSV1 KOS ATCC VR1493 infected in human iPSC-derived neurons assessed as reduction in EGFP-positive cells treated at 2 hrs post infection measured 24 hrs post infection by flow cytometric analysis; conditions: Human alphaherpesvirus 1, KOS ATCC VR1493, iPSC-derived neurons
Human alphaherpesvirus 1 [12] = assay: Antiviral activity against HSV1 KOS ATCC VR1493 infected in human iPSC cells assessed as viral DNA replication at 50 uM measured 24 hrs post infection by FISH analysis; type: functional, organism-based
In short: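 iPSC-derived neurons were infected with engineered HSV-1 at MOI 0.3 and given drug 2 hpi. Viral DNA replication was scored by fluorescent in situ hybridization with an HSV-1 DNA probe, counting hybridizing signals.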

[13] = Cytotoxicity against human iPSC cells assessed as cell viability at 0.1 to 50 uM after 24 to 48 hrs by live/dead fixable viability dye-based flow cytometric analysis
In short: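 Viability of iPSC-neurons exposed to test agent over 100 nM to 50 μM.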

Human alphaherpesvirus 1 [14] = assay: Induction of sodium butyrate-induced reactivation of HSV1 KOS ATCC VR1493 infected in human iPSC cells assessed as decrease in EGFP MFI at 10 uM measured after 5 days of withdrawal in presence of IFN-alpha relative to 5BVdU/IFN-alpha-treated cells; type: functional
Human alphaherpesvirus 3 [15] = assay: Antiviral activity against VZV infected in human ARPE19 cells at 10 uM treated at 2 hrs post infection measured 48 hrs post infection by luciferase assay relative to control; type: functional
In short: (§2)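 ARPE-19 retinal pigment epithelial cells infected with VZV carrying luciferase under the late ORF9 promoter at 1000 PFU/well. Compound added 2 hpi. Luciferase counts per second read at 48 hpi.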

Human alphaherpesvirus 1 [16] = assay: Antiviral activity against HSV1 KOS ATCC VR1493 infected in human iPSC cells assessed as reduction in expression of DNA polymerase gene at 10 uM measured 24 hrs post infection by RT-qPCR analysis; type: functional, organism-based
In short: (§3)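 iPSC-neurons infected with HSV-1 (MOI 0.3) and treated with 10 μM at 2 hpi. RT-qPCR of ICP4 and viral DNA polymerase transcripts at 24 hpi.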

Human alphaherpesvirus 1 [17] = assay: Induction of sodium butyrate-induced reactivation of HSV1 KOS ATCC VR1493 infected in human iPSC cells assessed as reduction in EGFP/RFP-positive cells at 10 uM measured after 5 days of withdrawal by flow cytometric analysis relative to 5BVdU/[…]-treated cells; type: functional, organism-based
Human alphaherpesvirus 1 [18] = assay: Induction of sodium butyrate-induced reactivation of HSV1 KOS ATCC VR1493 infected in human iPSC cells assessed as increase in EGFP-positive cells at 10 uM measured after 5 days of withdrawal by flow cytometric analysis relative to 5BVdU/IFN-alpha-treated cells; type: functional
Human alphaherpesvirus 1 [19] = assay: Induction of sodium butyrate-induced reactivation of HSV1 KOS ATCC VR1493 infected in human iPSC cells assessed as decrease in EGFP MFI at 10 uM measured after 5 days of withdrawal relative to 5BVdU/IFN-alpha-treated cells; type: functional
Human alphaherpesvirus 1 [20] = assay: Antiviral activity against HSV1 KOS ATCC VR1493 infected in human iPSC cells assessed as reduction in expression of ICP4 gene at 10 uM measured 24 hrs post infection by RT-qPCR analysis; type: functional, organism-based; in short: as §3
Human alphaherpesvirus 1 [21] = assay: Induction of sodium butyrate-induced reactivation of HSV1 KOS ATCC VR1493 infected in human iPSC cells assessed as reduction in EGFP/RFP-positive cells at 10 uM measured after 5 days of withdrawal in presence of IFN-alpha by flow cytometric analysis relative to 5BVdU/[…]-treated cells; type: functional, organism-based
Human alphaherpesvirus 1 [22] = assay: Induction of sodium butyrate-induced reactivation of HSV1 KOS ATCC VR1493 infected in human iPSC cells assessed as increase in EGFP-positive cells at 10 uM measured after 5 days of withdrawal in presence of IFN-alpha by flow cytometric analysis relative to 5BVdU/[…]-treated cells; type: functional
Human alphaherpesvirus 3 [23] = assay: Antiviral activity against VZV infected in human ARPE19 cells treated at 2 hrs post infection measured 48 hrs post infection by luciferase assay; type: functional, organism-based; conditions: Human alphaherpesvirus 3, ARPE-19; in short: as §2
Human alphaherpesvirus 1 [24] = assay: Induction of sodium butyrate-induced reactivation of HSV1 KOS ATCC VR1493 infected in human iPSC cells assessed as decrease in EGFP/RFP MFI at 10 uM measured after 5 days of withdrawal relative to 5BVdU/IFN-alpha-treated cells; type: functional, organism-based
Human alphaherpesvirus 1 [25] = assay: Antiviral activity against HSV1 KOS ATCC VR1493 infected in human iPSC cells assessed as reduction in expression of ICP4 at 10 uM measured 24 hrs post infection by western blot analysis; type: functional, organism-based
Human alphaherpesvirus 1 [26] = assay: Antiviral activity against HSV1 KOS ATCC VR1493 infected in human iPSC cells assessed as reduction in viral DNA copy at 10 uM measured 24 hrs post infection by RT-qPCR analysis relative to control; type: functional
In short: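 iPSC-neurons infected with HSV-1 (MOI 0.3) and treated with 10 μM at 2 hpi. DNA extracted at 24 hpi. Viral DNA copy number measured by qPCR relative to infected untreated cells.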

Human alphaherpesvirus 1 [27] = assay: Induction of sodium butyrate-induced reactivation of HSV1 KOS ATCC VR1493 infected in human iPSC cells assessed as decrease in EGFP/RFP MFI at 10 uM measured after 5 days of withdrawal in presence of IFN-alpha relative to 5BVdU/IFN-alpha-treated cells; type: functional, organism-based

In the case of `O=C1N[C@H]2[C@H](O)[C@H](O)[C@@H](O)[C@H](O)[C@@H]2c2cc3c(c(O)c21)OCO3` [PANCRATISTATIN], the “fold change (FC)” value (Human alphaherpesvirus 1 [1]) is reported as 8.3, the Activity (Human alphaherpesvirus 1 [2]) is reported as “Active” and the Activity (Human alphaherpesvirus 1 [3]) is reported as “Active”. The “fold change (FC)” value (Human alphaherpesvirus 1 [4]) was 62 and the Activity (Human alphaherpesvirus 1 [5]) was “Active”.
For `O=C1N[C@@H]2C(=C[C@H](O)[C@@H](O)[C@H]2O)c2cc3c(c(O)c21)OCO3` [NARCICLASINE], the “fold change (FC)” value (Human alphaherpesvirus 1 [1]) was 10.6, the Activity (Human alphaherpesvirus 1 [2]) was “Active” and the Activity (Human alphaherpesvirus 1 [3]) was “Active”. The “fold change (FC)” value (Human alphaherpesvirus 1 [4]) was 69 and the Activity (Human alphaherpesvirus 1 [5]) was “Active”.
With `O=C1N[C@H]2[C@H](O)C[C@@H](O)C[C@@H]2c2cc3c(cc21)OCO3` the Activity (Human alphaherpesvirus 1 [1]) was “inactive”, the Activity (Human alphaherpesvirus 1 [3]) was “inactive” and the Activity (Human alphaherpesvirus 1 [5]) was “inactive”.
With `O=C1N[C@H]2[C@H](O)[C@@H](O)[C@@H](O)C[C@@H]2c2cc3c(cc21)OCO3` the Activity (Human alphaherpesvirus 1 [1]) was “inactive”, the Activity (Human alphaherpesvirus 1 [3]) was “inactive” and the Activity (Human alphaherpesvirus 1 [5]) was “inactive”.
With `Nc1nc2c(ncn2COCCO)c(=O)[nH]1` [ACYCLOVIR] the Activity (Human alphaherpesvirus 1 [6]) was “Active”, the Activity (Human alphaherpesvirus 1 [7]) was “Active” and the Activity (Human alphaherpesvirus 1 [8]) was 33.3 PFU/ml. For the same compound, the Activity [9] was “Non-toxic”, the Activity (Human alphaherpesvirus 1 [10]) was “Active” and the EC50 (Human alphaherpesvirus 1 [11]) was 70 nM. The Activity (Human alphaherpesvirus 1 [12]) was “Active” and the Activity [13] was “Non-toxic”.
In the case of `O=C1N[C@H]2[C@H](O)[C@H](O)[C@@H](O)C[C@@H]2c2cc3c(cc21)OCO3`, the “fold change (FC)” value (Human alphaherpesvirus 1 [14]) is reported as 2.5, the “fold change (FC)” value (Human alphaherpesvirus 3 [15]) is reported as 220 and the Activity (Human alphaherpesvirus 1 [16]) is reported as “Active”. The Activity (Human alphaherpesvirus 1 [17]) was “Active”, the “fold change (FC)” value (Human alphaherpesvirus 1 [1]) was 19.6 and the “fold change (FC)” value (Human alphaherpesvirus 1 [18]) was 2.9. For the same compound, the Activity [9] was “Non-toxic”, the “fold change (FC)” value (Human alphaherpesvirus 1 [19]) was 1.6 and the Activity (Human alphaherpesvirus 1 [20]) was “Active”. The EC50 (Human alphaherpesvirus 1 [11]) was 100 nM, the Activity (Human alphaherpesvirus 1 [21]) was “Active” and the Activity (Human alphaherpesvirus 1 [2]) was “Active”. For the same compound, the “fold change (FC)” value (Human alphaherpesvirus 1 [22]) was 2.1, the EC50 (Human alphaherpesvirus 3 [23]) was 150 nM and the Activity (Human alphaherpesvirus 1 [3]) was “Active”. The Activity (Human alphaherpesvirus 1 [24]) was “Active”, the Activity (Human alphaherpesvirus 1 [25]) was “Active” and the “fold change (FC)” value (Human alphaherpesvirus 1 [4]) was 28. For the same compound, the Activity [13] was “Non-toxic”, the “fold change (FC)” value (Human alphaherpesvirus 1 [26]) was >1800 and the Activity (Human alphaherpesvirus 1 [27]) was “Active”. For the same compound, the Activity (Human alphaherpesvirus 1 [5]) was “Active”.
For `COC(=O)N[C@H]1C(=O)C[C@@H](O)C[C@@H]1c1ccc2c(c1)OCO2`, the Activity (Human alphaherpesvirus 1 [1]) was “inactive”, the Activity (Human alphaherpesvirus 1 [3]) was “inactive” and the Activity (Human alphaherpesvirus 1 [5]) was “inactive”.
